Measured values published in ChEMBL document CHEMBL1146345, “Synthesis and evaluation of novel 1-(1H-1,2,4-triazol-1-yl)-2-(2,4-difluorophenyl)-3-[(4-substitutedphenyl)-piperazin-1-yl]-propan-2-ols as antifungal agents” (2007).
In brackets after ≈: the same amount, converted by molar mass.

What was measured:
Format in all cases: functional
Candida albicans = test: Antifungal activity against Candida albicans after 24 hrs by microbroth dilution method
Method in brief: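 Broth microdilution following NCCLS methods, with drug dilutions in growth medium. Inoculated plates were incubated at 35 C and read at 24 h. MIC80 is the first well showing roughly 80% less growth than the drug-free well. Fluconazole and itraconazole served as positive controls.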

Candida parapsilosis = test: Antifungal activity against Candida parapsilosis ATCC 22019 by micro-broth dilution method; settings: Lodderomyces parapsilosis
Method in brief: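 Candida parapsilosis ATCC22019 was the quality-control strain tested in every assay. Microbroth dilution followed NCCLS methods, with incubation at 35 C in growth medium. MIC80 is the first well with about 80% growth reduction relative to the drug-free control. Fluconazole and itraconazole were the positive controls.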

Cryptococcus neoformans = test: Antifungal activity against Cryptococcus neoformans after 72 hrs by micro-broth dilution method
Method in brief: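 Cryptococcus neoformans was tested by NCCLS broth microdilution, with drug diluted in growth medium and incubation at 35 C. MIC was read at 72 h as MIC80, the first well with about 80% growth reduction compared with the drug-free well. Fluconazole and itraconazole were the positive controls.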

Candida tropicalis = test: Antifungal activity against Candida tropicalis by micro-broth dilution method
Method in brief: (§1)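 NCCLS microbroth dilution: drugs diluted in growth medium, inoculated, then incubated at 35 C. The endpoint was MIC80, the first well with approximately 80% less growth than the drug-free well. Fluconazole and itraconazole were run as positive controls.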

Pichia kudriavzevii = test: Antifungal activity against Candida krusei ATCC 6258 by micro-broth dilution method; method in brief: as §1
Nakaseomyces glabratus = test: Antifungal activity against Torulopsis glabrata by micro-broth dilution method; method in brief: as §1

With `O=[N+]([O-])c1ccc(/C=N/c2ccc(N3CCN(CC(O)(Cn4cncn4)c4ccc(F)cc4F)CC3)cc2)cc1` (stereo not drawn) the MIC80 (Candida albicans) was > 64 µg/mL, the MIC80 (Candida parapsilosis) was 4 µg/mL (≈ 7.31 µM) and the MIC80 (Cryptococcus neoformans) was > 64 µg/mL. The MIC80 (Candida tropicalis) was > 64 µg/mL, the MIC80 (Pichia kudriavzevii) was 4 µg/mL (≈ 7.31 µM) and the MIC80 (Nakaseomyces glabratus) was 8 µg/mL (≈ 14.6 µM).
`O=[N+]([O-])c1cccc(/C=N/c2ccc(N3CCN(CC(O)(Cn4cncn4)c4ccc(F)cc4F)CC3)cc2)c1` (stereo not drawn) gave an MIC80 (Candida albicans) of 64 µg/mL (≈ 117 µM), an MIC80 (Candida parapsilosis) of 4 µg/mL (≈ 7.31 µM) and an MIC80 (Cryptococcus neoformans) of 16 µg/mL (≈ 29.2 µM). The MIC80 (Candida tropicalis) was > 64 µg/mL, the MIC80 (Pichia kudriavzevii) was 8 µg/mL (≈ 14.6 µM) and the MIC80 (Nakaseomyces glabratus) was 4 µg/mL (≈ 7.31 µM).
`OC(CN1CCN(c2ccc(/N=C/c3ccc(Cl)c(Cl)c3)cc2)CC1)(Cn1cncn1)c1ccc(F)cc1F` (stereo not drawn) was tested, and the MIC80 (Candida albicans) was 1 µg/mL (≈ 1.75 µM), the MIC80 (Candida parapsilosis) was 8 µg/mL (≈ 14 µM) and the MIC80 (Cryptococcus neoformans) was > 64 µg/mL. The MIC80 (Candida tropicalis) was > 64 µg/mL, the MIC80 (Pichia kudriavzevii) was 16 µg/mL (≈ 28 µM) and the MIC80 (Nakaseomyces glabratus) was > 64 µg/mL.
With `Cc1ccc(/C=N/c2ccc(N3CCN(CC(O)(Cn4cncn4)c4ccc(F)cc4F)CC3)cc2)cc1` (stereo not drawn) the MIC80 (Candida albicans) was 1 µg/mL (≈ 1.94 µM), the MIC80 (Candida parapsilosis) was 2 µg/mL (≈ 3.87 µM) and the MIC80 (Cryptococcus neoformans) was > 64 µg/mL. For the same compound, the MIC80 (Candida tropicalis) was > 64 µg/mL, the MIC80 (Pichia kudriavzevii) was 4 µg/mL (≈ 7.74 µM) and the MIC80 (Nakaseomyces glabratus) was 16 µg/mL (≈ 31 µM).
In the case of `Oc1ccc(/C=N/c2ccc(N3CCN(CC(O)(Cn4cncn4)c4ccc(F)cc4F)CC3)cc2)cc1` (stereo not drawn), the MIC80 (Candida albicans) is reported as 32 µg/mL (≈ 61.7 µM), the MIC80 (Candida parapsilosis) is reported as 1 µg/mL (≈ 1.93 µM) and the MIC80 (Cryptococcus neoformans) is reported as 4 µg/mL (≈ 7.71 µM). For the same compound, the MIC80 (Candida tropicalis) was > 64 µg/mL, the MIC80 (Pichia kudriavzevii) was 4 µg/mL (≈ 7.71 µM) and the MIC80 (Nakaseomyces glabratus) was 8 µg/mL (≈ 15.4 µM).
`COc1cccc(/C=N/c2ccc(N3CCN(CC(O)(Cn4cncn4)c4ccc(F)cc4F)CC3)cc2)c1O` (stereo not drawn) was tested, and the MIC80 (Candida albicans) was > 64 µg/mL, the MIC80 (Candida parapsilosis) was 4 µg/mL (≈ 7.29 µM) and the MIC80 (Cryptococcus neoformans) was 64 µg/mL (≈ 117 µM). For the same compound, the MIC80 (Candida tropicalis) was > 64 µg/mL, the MIC80 (Pichia kudriavzevii) was 16 µg/mL (≈ 29.2 µM) and the MIC80 (Nakaseomyces glabratus) was 16 µg/mL (≈ 29.2 µM).
With `OC(CN1CCN(c2ccc(/N=C/c3ccc(Cl)cc3)cc2)CC1)(Cn1cncn1)c1ccc(F)cc1F` (stereo not drawn) the MIC80 (Candida albicans) was 0.5 µg/mL (≈ 0.931 µM), the MIC80 (Candida parapsilosis) was 1 µg/mL (≈ 1.86 µM) and the MIC80 (Cryptococcus neoformans) was 32 µg/mL (≈ 59.6 µM). For the same compound, the MIC80 (Candida tropicalis) was > 64 µg/mL, the MIC80 (Pichia kudriavzevii) was 4 µg/mL (≈ 7.45 µM) and the MIC80 (Nakaseomyces glabratus) was > 64 µg/mL.
For `OC(CN1CCN(c2ccc(/N=C/c3ccc(Br)cc3)cc2)CC1)(Cn1cncn1)c1ccc(F)cc1F` (stereo not drawn), the MIC80 (Candida albicans) was 64 µg/mL (≈ 110 µM), the MIC80 (Candida parapsilosis) was 2 µg/mL (≈ 3.44 µM) and the MIC80 (Cryptococcus neoformans) was 32 µg/mL (≈ 55 µM). For the same compound, the MIC80 (Candida tropicalis) was > 64 µg/mL, the MIC80 (Pichia kudriavzevii) was 8 µg/mL (≈ 13.8 µM) and the MIC80 (Nakaseomyces glabratus) was > 64 µg/mL.
Compound `OC(CN1CCN(c2ccc(/N=C/c3ccc4c(c3)OCO4)cc2)CC1)(Cn1cncn1)c1ccc(F)cc1F` (stereo not drawn) has an MIC80 (Candida albicans) of 16 µg/mL (≈ 29.3 µM), an MIC80 (Candida parapsilosis) of 2 µg/mL (≈ 3.66 µM) and an MIC80 (Cryptococcus neoformans) of 32 µg/mL (≈ 58.5 µM). For the same compound, the MIC80 (Candida tropicalis) was > 64 µg/mL, the MIC80 (Pichia kudriavzevii) was 4 µg/mL (≈ 7.32 µM) and the MIC80 (Nakaseomyces glabratus) was 16 µg/mL (≈ 29.3 µM).
In the case of `OC(CN1CCN(c2ccc(/N=C/c3ccc(F)cc3)cc2F)CC1)(Cn1cncn1)c1ccc(F)cc1F` (stereo not drawn), the MIC80 (Candida albicans) is reported as 4 µg/mL (≈ 7.43 µM), the MIC80 (Candida parapsilosis) is reported as 32 µg/mL (≈ 59.4 µM) and the MIC80 (Cryptococcus neoformans) is reported as 8 µg/mL (≈ 14.9 µM). The MIC80 (Candida tropicalis) was > 64 µg/mL, the MIC80 (Pichia kudriavzevii) was 8 µg/mL (≈ 14.9 µM) and the MIC80 (Nakaseomyces glabratus) was 8 µg/mL (≈ 14.9 µM).
`OC(CN1CCN(c2ccc(/N=C/c3ccc(Cl)cc3)cc2F)CC1)(Cn1cncn1)c1ccc(F)cc1F` (stereo not drawn) was tested, and the MIC80 (Candida albicans) was 16 µg/mL (≈ 28.8 µM), the MIC80 (Candida parapsilosis) was 16 µg/mL (≈ 28.8 µM) and the MIC80 (Cryptococcus neoformans) was 32 µg/mL (≈ 57.7 µM). The MIC80 (Candida tropicalis) was > 64 µg/mL, the MIC80 (Pichia kudriavzevii) was 16 µg/mL (≈ 28.8 µM) and the MIC80 (Nakaseomyces glabratus) was 32 µg/mL (≈ 57.7 µM).
`OC(CN1CCN(c2ccc(/N=C/c3ccc(Br)cc3)cc2F)CC1)(Cn1cncn1)c1ccc(F)cc1F` (stereo not drawn) showed an MIC80 (Candida albicans) of 32 µg/mL (≈ 53.4 µM), an MIC80 (Candida parapsilosis) of 8 µg/mL (≈ 13.3 µM) and an MIC80 (Cryptococcus neoformans) of 32 µg/mL (≈ 53.4 µM). For the same compound, the MIC80 (Candida tropicalis) was > 64 µg/mL, the MIC80 (Pichia kudriavzevii) was 8 µg/mL (≈ 13.3 µM) and the MIC80 (Nakaseomyces glabratus) was 16 µg/mL (≈ 26.7 µM).
Compound `Cc1ccc(/C=N/c2ccc(N3CCN(CC(O)(Cn4cncn4)c4ccc(F)cc4F)CC3)c(F)c2)cc1` (stereo not drawn) has an MIC80 (Candida albicans) of 16 µg/mL (≈ 29.9 µM), an MIC80 (Candida parapsilosis) of 32 µg/mL (≈ 59.9 µM) and an MIC80 (Cryptococcus neoformans) of 8 µg/mL (≈ 15 µM). For the same compound, the MIC80 (Candida tropicalis) was > 64 µg/mL, the MIC80 (Pichia kudriavzevii) was 16 µg/mL (≈ 29.9 µM) and the MIC80 (Nakaseomyces glabratus) was 16 µg/mL (≈ 29.9 µM).
For `OC(CN1CCN(c2ccc(/N=C/c3ccc(OCc4cccc(Cl)c4)cc3)cc2)CC1)(Cn1cncn1)c1ccc(F)cc1F` (stereo not drawn), the MIC80 (Candida albicans) was > 64 µg/mL, the MIC80 (Candida parapsilosis) was 16 µg/mL (≈ 24.9 µM) and the MIC80 (Cryptococcus neoformans) was 64 µg/mL (≈ 99.5 µM). For the same compound, the MIC80 (Candida tropicalis) was > 64 µg/mL, the MIC80 (Pichia kudriavzevii) was 32 µg/mL (≈ 49.8 µM) and the MIC80 (Nakaseomyces glabratus) was 2 µg/mL (≈ 3.11 µM).
For `OC(CN1CCN(c2ccc(/N=C/c3ccc(OCc4ccccc4)cc3)cc2)CC1)(Cn1cncn1)c1ccc(F)cc1F` (stereo not drawn), the MIC80 (Candida albicans) was 64 µg/mL (≈ 105 µM), the MIC80 (Candida parapsilosis) was > 64 µg/mL and the MIC80 (Cryptococcus neoformans) was 16 µg/mL (≈ 26.3 µM). For the same compound, the MIC80 (Candida tropicalis) was > 64 µg/mL, the MIC80 (Pichia kudriavzevii) was 8 µg/mL (≈ 13.1 µM) and the MIC80 (Nakaseomyces glabratus) was 32 µg/mL (≈ 52.6 µM).
`OC(CN1CCN(c2ccc(/N=C/c3ccc(Cl)cc3Cl)cc2)CC1)(Cn1cncn1)c1ccc(F)cc1F` (stereo not drawn) was tested, and the MIC80 (Candida albicans) was > 64 µg/mL, the MIC80 (Candida parapsilosis) was 8 µg/mL (≈ 14 µM) and the MIC80 (Cryptococcus neoformans) was 64 µg/mL (≈ 112 µM). For the same compound, the MIC80 (Candida tropicalis) was > 64 µg/mL, the MIC80 (Pichia kudriavzevii) was 8 µg/mL (≈ 14 µM) and the MIC80 (Nakaseomyces glabratus) was 8 µg/mL (≈ 14 µM).
`OC(CN1CCN(c2ccc(/N=C/c3ccc(F)cc3)cc2)CC1)(Cn1cncn1)c1ccc(F)cc1F` (stereo not drawn) gave an MIC80 (Candida albicans) of 64 µg/mL (≈ 123 µM), an MIC80 (Candida parapsilosis) of 2 µg/mL (≈ 3.84 µM) and an MIC80 (Cryptococcus neoformans) of 4 µg/mL (≈ 7.68 µM). The MIC80 (Candida tropicalis) was > 64 µg/mL, the MIC80 (Pichia kudriavzevii) was 16 µg/mL (≈ 30.7 µM) and the MIC80 (Nakaseomyces glabratus) was > 64 µg/mL.
In the case of `OC(Cn1cncn1)(Cn1cncn1)c1ccc(F)cc1F` [FLUCONAZOLE], the MIC80 (Candida albicans) is reported as 1 µg/mL (≈ 3.27 µM), the MIC80 (Candida parapsilosis) is reported as 4 µg/mL (≈ 13.1 µM) and the MIC80 (Cryptococcus neoformans) is reported as 32 µg/mL (≈ 104 µM). The MIC80 (Candida tropicalis) was 64 µg/mL (≈ 209 µM), the MIC80 (Pichia kudriavzevii) was 8 µg/mL (≈ 26.1 µM) and the MIC80 (Nakaseomyces glabratus) was 8 µg/mL (≈ 26.1 µM).
